Converted amounts (≈) assume the structure as drawn.
How the values were obtained:
[1] = Antimicrobial activity aagainst Mycobacterium sp. Mc2 in log phase assessed as inhibition of growth; assay type: functional
How it was run: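 Agar dilution along the lines of NCCLS guidance, run in duplicate on log-phase cultures. MIC is the lowest compound concentration that gives complete inhibition of bacterial growth.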

[2] = system: Mycobacterium tuberculosis; experiment: Antimicrobial activity aagainst Mycobacterium tuberculosis ATCC 14468 in starved phase by agar dilution method; assay type: functional
How it was run: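 Six-week nutrient-starved M. tuberculosis cells were tested by agar dilution in duplicate, following a literature procedure. MIC was taken as the lowest concentration giving complete inhibition of growth.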

[3] = Antimicrobial activity aagainst Mycobacterium sp. Mc2 in presence of acetate; assay type: functional
[4] = target: T1, Isocitrate lyase (Mycobacterium tuberculosis) (UniProt P9WKK7); experiment: Percent inhibition of Mycobacterium tuberculosis isocitrate lyase (ICL) at 10 uM
T1 sequence (whole entry): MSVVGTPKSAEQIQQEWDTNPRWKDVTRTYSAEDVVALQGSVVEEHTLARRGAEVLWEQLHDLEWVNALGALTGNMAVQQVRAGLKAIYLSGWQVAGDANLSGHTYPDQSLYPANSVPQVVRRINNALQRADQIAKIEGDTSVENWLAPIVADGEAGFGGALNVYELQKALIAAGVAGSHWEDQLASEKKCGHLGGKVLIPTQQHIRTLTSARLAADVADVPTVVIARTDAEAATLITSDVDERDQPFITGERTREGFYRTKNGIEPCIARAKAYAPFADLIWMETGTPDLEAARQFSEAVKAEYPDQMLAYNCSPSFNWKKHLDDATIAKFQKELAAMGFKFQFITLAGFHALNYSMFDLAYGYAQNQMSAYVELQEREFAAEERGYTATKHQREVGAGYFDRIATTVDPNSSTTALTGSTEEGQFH
How it was run: (§1)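 Isocitrate lyase activity was measured at 37 °C with phenylhydrazine present, reading glyoxylate-phenylhydrazone formation at 324 nm. Percent inhibition was determined at a single concentration.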

[5] = system: Mycobacterium tuberculosis; experiment: Antimicrobial activity aagainst Mycobacterium tuberculosis ATCC 14468 in log phase by agar dilution method; assay type: functional
How it was run: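 M. tuberculosis log-phase cultures were tested by agar dilution following NCCLS-type guidance, in duplicate. MIC was taken as the lowest concentration giving complete inhibition of bacterial growth.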

[6] = Cytotoxicity against african green monkey Vero cells after 72 hrs by MTT assay; assay type: cell-based; settings: chlorocebus sabaeus
[7] = target: T1, Isocitrate lyase (Mycobacterium tuberculosis); experiment: Percent inhibition of Mycobacterium tuberculosis isocitrate lyase (ICL) at 100 uM; how it was run: as §1

SMILES	MIC [1] [µM]	MIC [2] [µM]	MIC [3] [µM]	inhibition [4] [%]	MIC [5] [µM]	CC50 at 72 h [6] [µM]	inhibition [7] [%]
C/C(=N\NC(=O)c1ccc([N+](=O)[O-])o1)c1ccc(Br)cc1	17.8 (≈ 6.25 µg/mL)	17.8 (≈ 6.25 µg/mL)	4.43	73.1	8.88 (≈ 3.13 µg/mL)	> 178	
COc1ccc(/C=N/NC(=O)c2ccc([N+](=O)[O-])o2)cc1	43.2 (≈ 12.5 µg/mL)		21.6		21.6 (≈ 6.25 µg/mL)		
O=C(N/N=C/c1ccc(Cl)cc1)c1ccc([N+](=O)[O-])o1	42.6 (≈ 12.5 µg/mL)		10.7		21.3 (≈ 6.25 µg/mL)		
O=C(N/N=C/c1ccc(F)cc1)c1ccc([N+](=O)[O-])o1	90.2 (≈ 25 µg/mL)		45.1		22.5 (≈ 6.25 µg/mL)		
CO[C@H]1/C=C/O[C@@]2(C)Oc3c(C)c(O)c4c(O)c(c(/C=N/N5CCN(C)CC5)c(O)c4c3C2=O)NC(=O)/C(C)=C\C=C\[C@H](C)[C@H](O)[C@@H](C)[C@@H](O)[C@@H](C)[C@H](OC(C)=O)[C@@H]1C [RIFAMPIN]	1.89 (≈ 1.56 µg/mL)	> 15.2	> 15.2		0.48 (≈ 0.395 µg/mL)	> 75.9	
COc1cc(/C=N/NC(=O)c2ccc([N+](=O)[O-])o2)ccc1O	81.9 (≈ 25 µg/mL)		20.5		41 (≈ 12.5 µg/mL)		
O=C(N/N=C/c1ccccc1C(F)(F)F)c1ccc([N+](=O)[O-])o1	4.76 (≈ 1.56 µg/mL)	19.1 (≈ 6.25 µg/mL)	9.56	30.1	4.76 (≈ 1.56 µg/mL)	> 191	
O=C(N/N=C/c1ccc(O)cc1)c1ccc([N+](=O)[O-])o1	> 45.4		45.4		> 45.4		
O=C(N/N=C/c1ccccc1[N+](=O)[O-])c1ccc([N+](=O)[O-])o1	10.3 (≈ 3.13 µg/mL)	41.1 (≈ 12.5 µg/mL)	10.3	46.8	10.3 (≈ 3.13 µg/mL)	206	
O=C(N/N=C/c1ccccc1)c1ccc([N+](=O)[O-])o1	192 (≈ 49.8 µg/mL)		48.2		48.2 (≈ 12.5 µg/mL)		
C/C(=N\NC(=O)c1ccc([N+](=O)[O-])o1)c1ccccc1O	> 43.2		> 43.2		> 43.2		
O=C(N/N=C/c1ccc([N+](=O)[O-])cc1)c1ccc([N+](=O)[O-])o1	82.2 (≈ 25 µg/mL)		20.6		20.6 (≈ 6.25 µg/mL)		
Cc1ccc(/C=N/NC(=O)c2ccc([N+](=O)[O-])o2)cc1	45.7 (≈ 12.5 µg/mL)	91.5 (≈ 25 µg/mL)	22.9	19.8	11.4 (≈ 3.13 µg/mL)	> 229	
C/C(=N\NC(=O)c1ccc([N+](=O)[O-])o1)c1ccc(C)cc1	43.5 (≈ 12.5 µg/mL)	43.5 (≈ 12.5 µg/mL)	43.5	32.5	10.9 (≈ 3.13 µg/mL)	> 218	
O=C(N/N=C/c1ccco1)c1ccc([N+](=O)[O-])o1	50.2 (≈ 12.5 µg/mL)		25.1		25.1 (≈ 6.25 µg/mL)		
O=C(O)CC[N+](=O)[O-]							63.2
NNC(=O)c1ccncc1 [ISONIAZID]	45.6 (≈ 6.25 µg/mL)	> 91.1	> 91.1		0.72 (≈ 0.0987 µg/mL)	> 456	
O=C(N/N=C/c1c(Cl)cccc1Cl)c1ccc([N+](=O)[O-])o1	76.2 (≈ 25 µg/mL)		38.1		19 (≈ 6.25 µg/mL)		
O=C(N/N=C/c1cccc(Br)c1)c1ccc([N+](=O)[O-])o1	37 (≈ 12.5 µg/mL)		37		18.5 (≈ 6.25 µg/mL)		
O=C(N/N=C/c1ccc(Br)cc1)c1ccc([N+](=O)[O-])o1	73.9 (≈ 25 µg/mL)		37		18.5 (≈ 6.25 µg/mL)		
O=C(N/N=C/c1ccc([N+](=O)[O-])o1)c1ccc([N+](=O)[O-])o1	0.68 (≈ 0.2 µg/mL)	10.6 (≈ 3.13 µg/mL)	5.3	86.8	2.65 (≈ 0.78 µg/mL)	213	
C/C(=N\NC(=O)c1ccc([N+](=O)[O-])o1)c1ccc([N+](=O)[O-])cc1	19.6 (≈ 6.25 µg/mL)	19.6 (≈ 6.25 µg/mL)	19.6	48.9	9.84 (≈ 3.13 µg/mL)	> 197	
C/C(=N\NC(=O)c1ccc([N+](=O)[O-])o1)c1ccccc1	45.7 (≈ 12.5 µg/mL)	45.7 (≈ 12.5 µg/mL)	45.7	34.9	11.4 (≈ 3.13 µg/mL)	> 229	
C/C(=N\NC(=O)c1ccc([N+](=O)[O-])o1)c1ccc(F)cc1	21.5 (≈ 6.25 µg/mL)	21.5 (≈ 6.25 µg/mL)	42.9	28.1	5.35 (≈ 1.56 µg/mL)	215	

— ChEMBL document CHEMBL1208755, “5-Nitro-2-furoic acid hydrazones: design, synthesis and in vitro antimycobacterial evaluation against log and starved phase cultures” (Bioorg Med Chem Lett, 2010)
